According to PubChem BioAssay AID588828 (Broad Institute, 2011):
Calls of active or inactive are those of the source.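 How the source made its calls: active means compounds cutting labeled HDL uptake fluorescence whose fitted AC50 is within ten times their top tested dose; inconclusive means flat fit with 30 to 70% inhibition, or poor fit; inactive means the rest.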

Biological target: Scavenger receptor class B member 1 (Mus musculus) (UniProt Q61009)
Assay: mSR-BI lipid transfer inhibition in CHO cells – ldlA[mSR-BI] CHO cells, fluorescence, dry powder, set 6, dose response (AID 588828)
Conditions: DiI-HDL uptake fluorescence, 3 h; for activity change, negative = inhibition: at 35 µM (top of the series)
How it was run: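 timing = 3 h DiI-HDL exposure, 37 °C | test system = mSR-BI-overexpressing CHO ldlA cells | buffer or medium = BSA/HEPES medium, pH 7.4 | control set = DMSO neutral, BLT-1 positive | measured by = fluorescence, bottom read, excitation 550 nm, emission 595 nm | reagent = DiI-labelled HDL at 10 µg/mL | doses = compound concentration series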

Chain of Scavenger receptor class B member 1 (Mus musculus) (Q61009 whole entry, looked up): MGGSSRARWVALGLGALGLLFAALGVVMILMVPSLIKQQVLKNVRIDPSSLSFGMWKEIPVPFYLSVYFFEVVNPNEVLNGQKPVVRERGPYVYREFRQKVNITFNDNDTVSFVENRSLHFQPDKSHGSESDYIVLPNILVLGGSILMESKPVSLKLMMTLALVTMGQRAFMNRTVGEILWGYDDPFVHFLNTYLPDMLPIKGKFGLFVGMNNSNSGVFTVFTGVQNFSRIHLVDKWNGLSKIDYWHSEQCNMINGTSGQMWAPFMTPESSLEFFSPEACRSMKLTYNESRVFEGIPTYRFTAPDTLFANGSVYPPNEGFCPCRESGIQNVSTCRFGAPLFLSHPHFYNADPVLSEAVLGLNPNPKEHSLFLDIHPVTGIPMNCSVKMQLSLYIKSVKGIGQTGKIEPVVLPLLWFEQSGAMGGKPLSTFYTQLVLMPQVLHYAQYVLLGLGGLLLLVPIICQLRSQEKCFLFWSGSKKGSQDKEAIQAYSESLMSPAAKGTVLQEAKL

SMILES | AC50 | activity change, negative = inhibition
CCC(=O)N1CCc2cc(-c3csc(NC(=O)c4cccc(OC)c4)n3)ccc21 | 0.0926 µM | 
COc1cc(OC)cc(C(=O)Nc2nc(-c3ccc4c(c3)CCN4C(=O)CN(C)C)cs2)c1 | 0.0063 µM | 
COc1ccc(-c2cc(CC(=O)N(C3CCCCC3)C(C)C(=O)NC3CCCC3)no2)cc1OC (stereo unspecified) | 0.00319 µM | 
CCCCCCC1CCC/C1=N\NC(N)=S (stereo unspecified) | 0.0187 µM | 
CC(C)(Sc1cc(C(C)(C)C)c(O)c(C(C)(C)C)c1)Sc1cc(C(C)(C)C)c(O)c(C(C)(C)C)c1 |  | inactive
CCC(=O)N1CCc2cc(-c3csc(NC(=O)c4ccc(F)c(OC)c4)n3)ccc21 | 0.287 µM | 
Cc1ccc2oc(-c3cccc(NC(=O)c4cc(-n5cnnc5)ccc4Cl)c3)nc2c1 | 0.568 µM | 
CCC(=O)N1CC(C)(C)c2cc(-c3csc(NC(=O)c4cc(OC)cc(OC)c4)n3)ccc21 | 0.0142 µM | 
COc1cc(OC)cc(C(=O)Nc2nc(-c3ccc4c(c3)CCN4C(=O)OC(C)(C)C)cs2)c1 | 0.00689 µM | 
COCC(=O)N1CCc2cc(-c3csc(NC(=O)c4cc(OC)cc(OC)c4)n3)ccc21 | 0.00366 µM | 
COc1c(NC(=O)C(=O)c2ccc(OCCN3CCOCC3)c3ccccc23)cc(C(C)(C)C)cc1NS(C)(=O)=O |  | inactive
C[C@@H]1CN([C@H](C)CO)C(=O)c2cc(NC(=O)Cc3cn(C)c4ccccc34)ccc2O[C@H]1CN(C)S(=O)(=O)c1ccc(Cl)cc1 | 0.0438 µM | 
C[C@H](C(=O)NC1CCCC1)N(C(=O)Cn1nnc(-c2ccc3c(c2)OCO3)n1)C1CCCCC1 | 0.00122 µM | 
C[C@@H]1CN([C@@H](C)CO)C(=O)Cc2cc(NC(=O)Nc3ccc(C(F)(F)F)cc3)ccc2O[C@@H]1CN(C)S(=O)(=O)c1ccc(Cl)cc1 | > 22 µM (inactive) | 
CCNC(=O)N1CCc2cc(-c3csc(NC(=O)c4cc(OC)cc(OC)c4)n3)ccc21 | 0.000927 µM | 
CC(=O)N1CCc2cc(-c3nc(NC(=O)c4cccc(OC(F)(F)F)c4)sc3C)ccc21 | 0.614 µM | 
